This is an account of results in PMC5871537 (Molecular pharmaceutics, 2017).

For one data set, the target named is Hb (Homo sapiens, UniProt P69905). The data set can be described thus: Incubation of VZHE004 with Hb for 3 days, UPLC-MS analysis. The settings on record: incubated with Hb for 3 days. It counts as physicochemical.
Data set [1] concerns SS cells (homozygous sickle red blood cells). Description: Antisickling study. It counts as cell-based, human. The conditions noted are these: for inhibition of RBC sickling: hypoxia. The gist of the method:
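SS patient blood suspensions (20% hematocrit) were preincubated in air with 0, 1, 2 or 5 mM test compound (final DMSO <2%) at 37 °C for 1 h. They were then held under hypoxia (4% O2/96% N2) at 37 °C for 2 h. Aliquots were fixed in 2% glutaraldehyde without air exposure and scored microscopically for sickled cells. % inhibition was calculated against untreated control. Three biological replicates.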

The target of a further data set is sickle Hb (Hb S) (Homo sapiens, UniProt P69905). Description: Hb adduct formation study. It counts as cell-based. The settings on record: SS cells, 20% hematocrit, 2 mM compound, mean ± SD of three experiments. In short, it runs like this: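 SS cell suspensions (20% hematocrit) were incubated with test compound (final DMSO <2%) in air at 37 °C for 1 h, then under 4% O2/96% N2 at 37 °C for 2 h. Cells were PBS-washed and lysed in hypotonic buffer. Clarified hemolysate was run on weak cation-exchange HPLC, and modified Hb S was taken from elution patterns. Three biological replicates, mean ± SD.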

Another data set concerns the target Hb A (Homo sapiens, UniProt P69905). Description: Time-dependent Hb adduct formation in normal whole blood. It counts as in vitro ADME. The settings on record: for Hb modification (residual Hb adduct) at 24 h: normal whole blood, 2 mM compound; for remaining activity at 2000 µM: read-out: remaining activity at 24 h. The gist of the method: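 Normal donor whole blood (30% hematocrit) was incubated with 2 mM test compound at 37 °C for 24 h with shaking at 140 rpm. Aliquots taken at 0.5, 1, 2, 4, 6, 8 and 24 h were mixed 1:1 with sodium cyanoborohydride/borohydride mix (50 mM stock) to fix adducts. Samples were stored at −80 °C, then analysed by cation-exchange HPLC as %Hb modified versus time. Peak was found by visual inspection and AUC0–24 by linear trapezoidal rule.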

For data set [2] the following is noted: cited from earlier work.
[3] abbreviates: at all three concentrations (1, 2 and 5 mM).

The structures appear in SMILES notation. Where “and” joins values, the source holds several entries; their conditions need not be identical. Equal values may be shown once.

Take `CC(=O)OCc1ccc(C=O)o1` [VZHE004, (5-Formylfuran-2-yl)methyl Acetate]: on Hb, the “stability against hydrolytic cleavage of the ester (UPLC–MS)” value is given as “intact”.
For `CC(C)(C)OC(=O)OCc1ccc(C=O)o1` [VZHE006, tert-Butyl((5-formylfuran-2-yl)methyl) Carbonate], in data set [1] (2 mM compound), the “fold antisickling potency over the other three esters and 5-HMF” value is “roughly 3 fold”. In data set [1] (5 mM compound), the “inhibition of RBC sickling” value was over 95%. In addition, the “modified Hb (%)” value at sickle Hb (Hb S) worked out at 50.0 ± 3.0%.
On to `CCOCc1ccc(C=O)o1` [VZHE011, 5-(Ethoxymethyl)-2-furan Carboxadehyde], for which the “modified Hb (%)” value at sickle Hb (Hb S) was 40.4 ± 3.9%.
The same measure, in the same setting: then `COCc1ccc(C=O)o1` [VZHE005, 5-(Methoxymethyl)-2-furan Carboxadehyde], with 35.3 ± 11.6%.
As for `CC(C)OCc1ccc(C=O)o1` [VZHE016, 5-(Isopropoxymethyl)-2-furan Carboxadehyde], the “inhibition of RBC sickling” value in data set [1] (5 mM compound) is reported as under 10%. For the same molecule, the “modified Hb (%)” value at sickle Hb (Hb S) worked out at 36.4 ± 9.7%.
As for `O=Cc1ccc(COc2ccccc2[N+](=O)[O-])o1` [5-NMFC, 5-((2-nitrophenoxy)methyl)-2-furan carbaldehyde], the “inhibition of RBC sickling” value in data set [1] (setting [3]) is listed as under 10%. Also, at Hb A, the “Hb modification (residual Hb adduct) at 24 h” value is given as ~ 7% and the remaining activity – broadly, the share of the control activity or signal that is left under treatment – at 2000 µM is about 29%.
With `O=Cc1ccc(COc2ccc(Cl)cc2)o1` [5-CMFC, 5-((4-chlorophenoxy)methyl)-2-furan carbaldehyde], in data set [1] (setting [3]), the “inhibition of RBC sickling” value was under 10%.
As for `O=Cc1ccc(COc2ccccc2)o1` [5-PMFC, 5-(Phenoxymethyl)-2-furan carbaldehyde], on Hb A, the “Hb modification (residual Hb adduct) at 24 h” value is reported as ~ 7% and the remaining activity at 2000 µM is about 29%.
As to `CCCOCc1ccc(C=O)o1` [VZHE015, 5-(Propoxymethyl)-2-furan Carboxadehyde], the “modified Hb (%)” value on sickle Hb (Hb S) is reported as 39.7 ± 8.2%.
Consider `COP(=O)(OC)OCc1ccc(C=O)o1` [VZHE014, (5-Formylfuran-2-yl)methyl Dimethyl Phosphate], for which, in data set [1] (5 mM compound), the “inhibition of RBC sickling” value was 43% and ~ 40%. In addition, the “modified Hb (%)” value at sickle Hb (Hb S) came out at 19.7 ± 6.3%.
As for `O=Cc1ccc(CO)o1` [5-HMF, 5-hydroxymethyl-2-furfural, reference compound], the plasma half-life in data set [2] is ~ 1 h. Besides, at Hb A, the “Hb modification (residual Hb adduct) at 24 h” value was ~ 2% and 1.1%; the remaining activity at 2000 µM is about 8%.
